System: Plasmodium falciparum
Test: Antiplasmodial activity chloroquine-sensitive Plasmodium falciparum 3D7 infected in human A+ erythrocytes assessed as inhibition of [3H]-hypoxanthine incorporation after 24 hrs by scintillation counting
Type: functional, organism-based
Conditions: not given

Compound	IC50
CCOC(=O)c1c(C)nc(NCCCNc2ccnc3cc(Cl)ccc23)nc1-c1ccccc1	0.247 µM

System: Plasmodium falciparum
Test: Antiplasmodial activity chloroquine-resistant Plasmodium falciparum K1 infected in human A+ erythrocytes assessed as inhibition of [3H]-hypoxanthine incorporation after 24 hrs by scintillation counting
Type: functional, organism-based
Conditions: not given

Compound	IC50
CCOC(=O)c1c(C)nc(NCCCNc2ccnc3cc(Cl)ccc23)nc1-c1ccccc1	0.0522 µM

System: Plasmodium falciparum
Test: Resistant factor, ratio of IC50 for chloroquine-resistant Plasmodium falciparum K1 to IC50 for chloroquine-sensitive Plasmodium falciparum 3D7
Type: functional
Conditions: not given
Method in brief: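 Resistance factor computed as IC50 against K1 divided by IC50 against 3D7, both from the [3H]hypoxanthine incorporation assay.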

Compound	Ratio IC50
CCOC(=O)c1c(C)nc(NCCCNc2ccnc3cc(Cl)ccc23)nc1-c1ccccc1	0.21

System: MDCK
Test: Cytotoxicity against MDCK cells assessed as cell viability by colorimetric formazan-based MTS assay
Design: species or system Canis lupus familiaris
Conditions: dog, mdck
Method in brief: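 Cytotoxicity on MDCK cells; 50% cytotoxic concentration from cell viability measured by colorimetric formazan-based MTS assay.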

Compound	CC50
CCOC(=O)c1c(C)nc(NCCCNc2ccnc3cc(Cl)ccc23)nc1-c1ccccc1	0.8 µM

System: not listed separately
Test: Cytotoxicity against MDCK cells assessed as minimum compound concentration required to causes microscopically detectable alteration of normal cell morphology
Type: cell-based, Canis lupus familiaris
Conditions: dog
Method in brief: (§1)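 Confluent, non-proliferating cell cultures were exposed to the compounds. The endpoint was the minimum concentration producing a microscopically detectable alteration of normal cell morphology.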

Compound	MCC
CCOC(=O)c1c(C)nc(NCCCNc2ccnc3cc(Cl)ccc23)nc1-c1ccccc1	800 nM

System: not listed separately
Test: Selectivity index, ratio of CC50 for MDCK cells to IC50 for chloroquine-resistant Plasmodium falciparum K1
Type: functional
Conditions: not given
Method in brief: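 Selectivity index computed as MTS-based CC50 on MDCK cells divided by IC50 against P. falciparum K1.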

Compound	Ratio CC50/IC50
CCOC(=O)c1c(C)nc(NCCCNc2ccnc3cc(Cl)ccc23)nc1-c1ccccc1	15.33

System: not listed separately
Test: Cytotoxicity against african green monkey Vero cells assessed as minimum compound concentration required to causes microscopically detectable alteration of normal cell morphology
Type: cell-based
Conditions: chlorocebus sabaeus
Method in brief: as §1

Compound	MCC
CCOC(=O)c1c(C)nc(NCCCNc2ccnc3cc(Cl)ccc23)nc1-c1ccccc1	100 µM

System: Human respirovirus 3
Test: Antiviral activity against Parainfluenza-3 virus infected in african green monkey Vero cells assessed as inhibition of virus-induced cytopathogenicity after 4 days
Type: functional, organism-based
Conditions: Human respirovirus 3, Vero, 96 h
Method in brief: (§2)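 Confluent HEL, Vero or HeLa monolayers were inoculated with 100 CCID50 of virus in the presence of varying concentrations of compound. Cytopathicity was scored when it reached completion in untreated, virus-infected control cultures.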

Compound	EC50
CCOC(=O)c1c(C)nc(NCCCNc2ccnc3cc(Cl)ccc23)nc1-c1ccccc1	> 20 µM

System: Mammalian orthoreovirus 1
Test: Antiviral activity against Reovirus-1 infected in african green monkey Vero cells assessed as inhibition of virus-induced cytopathogenicity after 4 days
Type: functional, organism-based
Conditions: Mammalian orthoreovirus 1, Vero, 96 h
Method in brief: as §2

Compound	EC50
CCOC(=O)c1c(C)nc(NCCCNc2ccnc3cc(Cl)ccc23)nc1-c1ccccc1	> 20 µM

System: Sindbis virus
Test: Antiviral activity against Sindbis virus infected in african green monkey Vero cells assessed as inhibition of virus-induced cytopathogenicity after 4 days
Type: functional, organism-based
Conditions: 96 h
Method in brief: as §2

Compound	EC50
CCOC(=O)c1c(C)nc(NCCCNc2ccnc3cc(Cl)ccc23)nc1-c1ccccc1	> 20 µM

System: Coxsackievirus B4
Test: Antiviral activity against Coxsackie virus B4 infected in african green monkey Vero cells assessed as inhibition of virus-induced cytopathogenicity after 4 days
Type: functional, organism-based
Conditions: Enterovirus B, 96 h
Method in brief: as §2

Compound	EC50
CCOC(=O)c1c(C)nc(NCCCNc2ccnc3cc(Cl)ccc23)nc1-c1ccccc1	> 20 µM

System: Punta Toro virus
Test: Antiviral activity against Punta Toro virus infected in african green monkey Vero cells assessed as inhibition of virus-induced cytopathogenicity after 4 days
Type: functional, organism-based
Conditions: 96 h
Method in brief: as §2

Compound	EC50
CCOC(=O)c1c(C)nc(NCCCNc2ccnc3cc(Cl)ccc23)nc1-c1ccccc1	> 20 µM

System: Human alphaherpesvirus 1
Test: Antiviral activity against HSV1 KOS infected in HEL cells assessed as inhibition of virus-induced cytopathogenicity after 4 days
Type: functional, organism-based
Conditions: Human alphaherpesvirus 1, KOS, 96 h
Method in brief: (§3)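 Confluent HEL or HeLa monolayers infected with 100 CCID50 of virus in the presence of varying compound concentrations.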

Compound	EC50
CCOC(=O)c1c(C)nc(NCCCNc2ccnc3cc(Cl)ccc23)nc1-c1ccccc1	> 100 µM

System: Human alphaherpesvirus 2
Test: Antiviral activity against HSV2 G infected in HEL cells assessed as inhibition of virus-induced cytopathogenicity after 4 days
Type: functional, organism-based
Conditions: Human alphaherpesvirus 2, strain G, 96 h
Method in brief: as §2

Compound	EC50
CCOC(=O)c1c(C)nc(NCCCNc2ccnc3cc(Cl)ccc23)nc1-c1ccccc1	> 100 µM

System: Vesicular stomatitis virus
Test: Antiviral activity against Vesicular stomatitis virus infected in HEL cells assessed as inhibition of virus-induced cytopathogenicity after 4 days
Type: functional, organism-based
Conditions: 96 h
Method in brief: as §3

Compound	EC50
CCOC(=O)c1c(C)nc(NCCCNc2ccnc3cc(Cl)ccc23)nc1-c1ccccc1	> 100 µM

System: Human alphaherpesvirus 1
Test: Antiviral activity against thymidine kinase-deficient acyclovir-resistant HSV1 KOS infected in HEL cells assessed as inhibition of virus-induced cytopathogenicity after 4 days
Type: functional, organism-based
Conditions: Human alphaherpesvirus 1, KOS, 96 h
Method in brief: as §3

Compound	EC50
CCOC(=O)c1c(C)nc(NCCCNc2ccnc3cc(Cl)ccc23)nc1-c1ccccc1	> 100 µM

System: not listed separately
Test: Cytotoxicity against human HEL cells assessed as minimum compound concentration required to causes microscopically detectable alteration of normal cell morphology
Type: cell-based
Conditions: not given
Method in brief: as §1

Compound	MCC
CCOC(=O)c1c(C)nc(NCCCNc2ccnc3cc(Cl)ccc23)nc1-c1ccccc1	> 20 µM

System: not listed separately
Test: Cytotoxicity against human HeLa cells assessed as minimum compound concentration required to causes microscopically detectable alteration of normal cell morphology
Type: cell-based
Conditions: not given
Method in brief: as §1

Compound	MCC
CCOC(=O)c1c(C)nc(NCCCNc2ccnc3cc(Cl)ccc23)nc1-c1ccccc1	> 100 µM

System: Vesicular stomatitis virus
Test: Antiviral activity against Vesicular stomatitis virus infected in HeLa cells assessed as inhibition of virus-induced cytopathogenicity after 4 days
Type: functional, organism-based
Conditions: 96 h
Method in brief: as §3

Compound	EC50
CCOC(=O)c1c(C)nc(NCCCNc2ccnc3cc(Cl)ccc23)nc1-c1ccccc1	> 100 µM

System: Coxsackievirus B4
Test: Antiviral activity against Coxsackie virus B4 infected in human HeLa cells assessed as inhibition of virus-induced cytopathogenicity after 4 days
Type: functional, organism-based
Conditions: Enterovirus B, 96 h
Method in brief: as §2

Compound	EC50
CCOC(=O)c1c(C)nc(NCCCNc2ccnc3cc(Cl)ccc23)nc1-c1ccccc1	> 100 µM

System: Respiratory syncytial virus
Test: Antiviral activity against Respiratory syncytial virus infected in human HeLa cells assessed as inhibition of virus-induced cytopathogenicity after 4 days
Type: functional, organism-based
Conditions: 96 h
Method in brief: as §2

Compound	EC50
CCOC(=O)c1c(C)nc(NCCCNc2ccnc3cc(Cl)ccc23)nc1-c1ccccc1	> 100 µM

System: Influenza A virus
Test: Antiviral activity against Influenza A virus H1N1 infected in MDCK cells assessed as reduction visual scoring of virus-induced cytopathogenicity after 4 days
Type: functional, organism-based
Conditions: 96 h
Method in brief: (§4)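 MDCK monolayers infected with 100 CCID50 of influenza A (H1N1 or H3N2) or influenza B, with varying compound concentrations. Cytopathicity read when untreated infected controls reached complete CPE.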

Compound	EC50
CCOC(=O)c1c(C)nc(NCCCNc2ccnc3cc(Cl)ccc23)nc1-c1ccccc1	> 0.16 µM

System: Influenza A virus
Test: Antiviral activity against Influenza A virus H3N2 infected in MDCK cells assessed as reduction visual scoring of virus-induced cytopathogenicity after 4 days
Type: functional, organism-based
Conditions: 96 h
Method in brief: as §4

Compound	EC50
CCOC(=O)c1c(C)nc(NCCCNc2ccnc3cc(Cl)ccc23)nc1-c1ccccc1	> 0.16 µM

System: Influenza B virus
Test: Antiviral activity against Influenza B virus infected in MDCK cells assessed as reduction visual scoring of virus-induced cytopathogenicity after 4 days
Type: functional, organism-based
Conditions: 96 h
Method in brief: as §4

Compound	EC50
CCOC(=O)c1c(C)nc(NCCCNc2ccnc3cc(Cl)ccc23)nc1-c1ccccc1	> 0.16 µM

System: Influenza A virus
Test: Antiviral activity against Influenza A virus H1N1 infected in MDCK cells assessed as inhibition of virus-induced cytopathogenicity after 4 days by colorimetric formazan-based MTS assay
Type: functional, organism-based
Conditions: 96 h

Compound	EC50
CCOC(=O)c1c(C)nc(NCCCNc2ccnc3cc(Cl)ccc23)nc1-c1ccccc1	> 0.16 µM

System: Influenza A virus
Test: Antiviral activity against Influenza A virus H3N2 infected in MDCK cells assessed as inhibition of virus-induced cytopathogenicity after 4 days by colorimetric formazan-based MTS assay
Type: functional, organism-based
Conditions: 96 h

Compound	EC50
CCOC(=O)c1c(C)nc(NCCCNc2ccnc3cc(Cl)ccc23)nc1-c1ccccc1	> 0.16 µM

System: Influenza B virus
Test: Antiviral activity against Influenza B virus infected in MDCK cells assessed as inhibition of virus-induced cytopathogenicity after 4 days by colorimetric formazan-based MTS assay
Type: functional, organism-based
Conditions: 96 h

Compound	EC50
CCOC(=O)c1c(C)nc(NCCCNc2ccnc3cc(Cl)ccc23)nc1-c1ccccc1	> 0.16 µM

System: Human betaherpesvirus 5
Test: Antiviral activity against Cytomegalovirus AD-169 infected in HEL cells assessed as inhibition of virus plaque formation after 4 days
Type: functional, organism-based
Conditions: Human betaherpesvirus 5, AD169, HEL, 96 h

Compound	EC50
CCOC(=O)c1c(C)nc(NCCCNc2ccnc3cc(Cl)ccc23)nc1-c1ccccc1	4 µM

System: Human betaherpesvirus 5
Test: Antiviral activity against Human cytomegalovirus Davis infected in HEL cells assessed as inhibition of virus plaque formation after 4 days
Type: functional, organism-based
Conditions: Human betaherpesvirus 5, Davis, 96 h

Compound	EC50
CCOC(=O)c1c(C)nc(NCCCNc2ccnc3cc(Cl)ccc23)nc1-c1ccccc1	4 µM

System: HeLa
Test: Cytotoxicity against human HeLa cells assessed as cell viability by colorimetric formazan-based MTS assay
Conditions: not given

Compound	CC50
CCOC(=O)c1c(C)nc(NCCCNc2ccnc3cc(Cl)ccc23)nc1-c1ccccc1	7.07 µM

System: Human alphaherpesvirus 3
Test: Antiviral activity against […] expressing thymidine kinase infected in HEL cells assessed as reduction of virus plaque formation after 4 days
Type: functional, cell-based
Conditions: Human alphaherpesvirus 3, strain Oka vaccine, 96 h

Compound	EC50
CCOC(=O)c1c(C)nc(NCCCNc2ccnc3cc(Cl)ccc23)nc1-c1ccccc1	> 4 µM

System: Human alphaherpesvirus 3
Test: Antiviral activity against thymidine kinase-deficient […] infected in HEL cells assessed as reduction of virus plaque formation after 4 days
Type: functional, organism-based
Conditions: Human alphaherpesvirus 3, 07-1, HEL, 96 h

Compound	EC50
CCOC(=O)c1c(C)nc(NCCCNc2ccnc3cc(Cl)ccc23)nc1-c1ccccc1	> 20 µM

System: not listed separately
Test: Cytotoxicity against cat CRFK cells assessed as cell viability by colorimetric formazan-based MTS assay
Design: species or system Felis catus
Conditions: crfk

Compound	CC50
CCOC(=O)c1c(C)nc(NCCCNc2ccnc3cc(Cl)ccc23)nc1-c1ccccc1	15.9 µM

System: Feline infectious peritonitis virus
Test: Antiviral activity against FIPV infected in cat CRFK cells assessed as inhibition of virus-induced cytopathic effect after 4 days by colorimetric formazan-based MTS assay
Type: functional, cell-based
Conditions: Alphacoronavirus 1, CRFK, 96 h

Compound	EC50
CCOC(=O)c1c(C)nc(NCCCNc2ccnc3cc(Cl)ccc23)nc1-c1ccccc1	> 4 µM

System: Felid alphaherpesvirus 1
Test: Antiviral activity against Feline herpesvirus infected in cat CRFK cells assessed as inhibition of virus-induced cytopathic effect after 4 days by colorimetric formazan-based MTS assay
Type: functional, organism-based
Conditions: Felid alphaherpesvirus 1, CRFK, 96 h

Compound	EC50
CCOC(=O)c1c(C)nc(NCCCNc2ccnc3cc(Cl)ccc23)nc1-c1ccccc1	> 4 µM

System: Human immunodeficiency virus 1
Test: Antiviral activity against HIV1 infected in human CEM cells assessed as inhibition of virus-induced cytopathic effect after 4 days
Type: functional, organism-based
Conditions: Human immunodeficiency virus 1, CCRF-CEM, 96 h
Method in brief: (§5)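 CEM T-lymphocytes (~3 × 10^5 cells/ml) were infected with HIV-1 IIIB or HIV-2 ROD at ~100 CCID50, then immediately plated with a range of compound concentrations. Giant cell formation was scored microscopically after 4 days at 37 °C. Cytostatic activity was tested in parallel in uninfected CEM cells.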

Compound	EC50
CCOC(=O)c1c(C)nc(NCCCNc2ccnc3cc(Cl)ccc23)nc1-c1ccccc1	> 2 µM

System: Human immunodeficiency virus 2
Test: Antiviral activity against HIV2 infected in human CEM cells assessed as inhibition of virus-induced cytopathic effect after 4 days
Type: functional, organism-based
Conditions: Human immunodeficiency virus 2, CCRF-CEM, 96 h
Method in brief: as §5

Compound	EC50
CCOC(=O)c1c(C)nc(NCCCNc2ccnc3cc(Cl)ccc23)nc1-c1ccccc1	> 2 µM

System: not listed separately
Test: Inhibition of beta-hematin formation assessed as Ferriprotoporphyrin IX biomineralisation at 1 mg/ml after 24 hrs
Type: functional
Conditions: not given
Method in brief: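 Hemin chloride (0.5 mg/ml in DMSO) mixed with 0.5 M sodium acetate buffer pH 4.4 and drug or solvent control, incubated 37 °C for 24 h. Pellet washed with DMSO to remove unreacted hemin, dissolved in 0.1 N NaOH, absorbance read at 405 nm; percent inhibition relative to control. Highest concentration tested 1 mg/ml.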

Compound	inhibition
CCOC(=O)c1c(C)nc(NCCCNc2ccnc3cc(Cl)ccc23)nc1-c1ccccc1	100%

Source: ChEMBL document CHEMBL2021854, “2-Aminopyrimidine based 4-aminoquinoline anti-plasmodial agents. Synthesis, biological activity, structure-activity relationship and mode of action studies” (Eur J Med Chem, 2012)
